Compound activity from PubChem.
Only some compounds are listed: those with a hit (about 4.4% of all), similar ones and a draw of the others.
MPTP inh – permeability transition pore inhibition | isolated mouse mitochondria, Ca2+ swelling absorbance, 30 min | inhibition, % at 10 µM | hit rate 1.4% among 360,000 | AID 602449;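 active means inhibition of 50% or more, scaled per plate between neutral and stimulator controls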
NR3A LBD binder – NR3A (human) ligand-binding domain modulation. NR3A LBD differential scanning fluorimetry, Tm shift; 0% = protein alone, 100% = glycine-bound protein. Tm shift relative to glycine control, % at 25 µM. hit rate 2.5% among 340,000. AID 1259313;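 active means melting temperature shift of at least 10% of the positive control shift, at one fixed dose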
EBI2 block – blocks human EBI2 receptor beta-arrestin signaling. P32249. EBI2 beta-arrestin recruitment, luminescence, 7a,25-OHC stimulated. inhibition, % at 5 µM. hit rate 0.81% among 360,000; in the data active means inhibition above about 38%;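 further: enzyme fragment complementation signal reports receptor beta-arrestin coupling in cells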
SENP1 FRET inh – blocks the human SENP1 SUMO protease catalytic domain | inhibition, % at 10 µM | Q9P0U3 | recombinant SENP1 catalytic domain, CyPet-SUMO1-YPet FRET cleavage | hit rate 0.21% among 360,000;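 active means inhibition at least 30% at 10 µM, raw YFP signal under a set limit, fluorescence ratio 0.5 to 1.5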
Target sequence (Q9P0U3 419-644 limits assumed): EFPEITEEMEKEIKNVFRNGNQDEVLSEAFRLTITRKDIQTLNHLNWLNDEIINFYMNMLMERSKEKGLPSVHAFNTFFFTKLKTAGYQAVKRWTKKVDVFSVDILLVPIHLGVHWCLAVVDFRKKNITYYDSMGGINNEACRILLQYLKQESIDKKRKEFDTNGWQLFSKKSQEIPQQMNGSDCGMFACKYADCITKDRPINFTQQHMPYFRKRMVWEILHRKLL
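Compound: 10 µM single point, 0.5% DMSO; Test system: hSENP1 catalytic domain, recombinant; Timing: 50 min reaction at room temperature; Technique: FRET, CFP and YFP emission; Control set: no-enzyme wells low, DMSO-plus-enzyme wells high control.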
A number is an active result; 0 = inactive; - = no result given.

SMILES | MPTP inh | NR3A LBD binder | EBI2 block | SENP1 FRET inh
Cc1ccc(NC(=S)NNC(=S)Nc2ccc(C)cc2C)cc1 | 0 | 11 | 0 | 0
Nc1ccc2c(c1)C(=O)c1cc([N+](=O)[O-])ccc1-2 | 0 | 25 | 0 | 0
CCC(Sc1nc2cc(OC)c(OC)cc2c(=O)n1CCc1ccc(S(N)(=O)=O)cc1)C(=O)NCCOC (stereo unspecified) | 0 | 0 | 0 | 0
Cc1cc(C)cc(NC(=O)CSc2nnc(NC(=O)C3CC3)s2)c1 | 0 | 0 | 0 | 0
COc1cc(OC)c(/C=C2\C(=O)Nc3ccccc32)c(OC)c1 | - | 0 | - | -
CCOC(=O)c1sc(=S)n(-c2cc(F)ccc2F)c1N | 0 | 14 | 0 | 0
CC(C)CC1Nc2ncnc(N3CCN(c4ccccn4)CC3)c2N(Cc2ccc(Br)cc2)C1=O (stereo unspecified) | 0 | 0 | 0 | 0
C/C(=N\N=C(/N)SC1CC(=O)N(c2ccc(Br)cc2)C1=O)c1cccs1 (stereo unspecified) | 0 | 12 | 0 | 0
Cc1ccc(NC(=O)CCC(=O)NNC(=S)Nc2ccccc2)c(C)c1 | 0 | 0 | 0 | 0
CCOc1ccc(NC(=S)N2C3CCCC2CC(NC(=O)C2CC2)C3)cc1 (stereo unspecified) | 0 | 0 | 0 | 0
COc1ccc(C2CC(c3cccc(F)c3)=NN2c2ccc(S(N)(=O)=O)cc2)cc1 (stereo unspecified) | 0 | 37 | 0 | 0
CCOC(=O)CN1C(=O)Nc2ccc(Br)cc2C1c1ccccc1 (stereo unspecified) | 0 | 0 | 0 | 0
CCC(C)(O)c1[nH]c2ccc(C#N)cc2c1C (stereo unspecified) | 0 | 0 | 0 | 0
Cc1c(C(=O)N2CCN(CCc3ccccc3)CC2)oc2ccccc12 | 0 | 0 | 0 | 0
O=C(NCc1cccc(C(F)(F)F)c1)c1ccc2c(c1)OCO2 | 0 | 0 | 0 | 0
Cc1cc(C)c(Cn2cnc(-c3ccc([N+](=O)[O-])cc3)c2)c(C)c1 | 0 | 0 | 0 | 0
COc1ccc(N2CCN(C(=O)CCCn3nnnc3CN3CCOCC3)C(C)C2)cc1 (stereo unspecified) | 0 | 0 | 0 | 0
CCCCNC(=O)COc1ccccc1[N+](=O)[O-] | 0 | 0 | 0 | 0
O=c1oc2ccccc2cc1-c1csc(Nc2nc3c(F)cccc3s2)n1 | 0 | 23 | 0 | 0
CC1(C)C2CCC1(C)C(OC(=O)CC(=O)O)C2 (stereo unspecified) | - | 10 | - | -
Cc1ccc(CS(=O)(=O)c2ncc(Cl)c(C(=O)Nc3ccc(OC(F)F)cc3)n2)cc1 | 0 | 0 | 0 | 0
Cc1[nH]c(C)c(S(=O)(=O)Nc2ccc(OC(F)(F)F)cc2)c1C(=O)N1CCCCC1 | 0 | 0 | 0 | 0
S=c1nc[nH]c2c1[nH]c1ccc(Cl)cc12 | 0 | 33 | 0 | 0
CC(=O)Nc1ccc(Nc2nc(C(F)(F)F)nc3c2nnn3Cc2ccccc2Cl)cc1 | 0 | 13 | 0 | 0
COc1ccc(C(N)=O)c(OCC(=O)Nc2cc(C)on2)c1 | 0 | 15 | 0 | 0
SMILES | MPTP inh | NR3A LBD binder | EBI2 block | SENP1 FRET inh
C/C(=N\NC(=O)c1nnn(-c2nonc2N)c1CSc1ccc(Cl)cc1)c1ccco1 | 0 | 0 | 0 | 0
C=CCn1cc(-c2ccc(Cl)cc2)cc(C#N)c1=O | 0 | 0 | 0 | 0
O=C(NC[C@H]1CCCO1)c1cccc2c1C(=O)c1ccc(-c3ccc(F)cc3OCc3ccccc3)cc1S2(=O)=O | 0 | 0 | 0 | 0
O=c1cc(CN2CCN(Cc3ccccc3)CC2)c2cc(Cl)ccc2o1 | 0 | 0 | 0 | 0
Nc1cccc(-c2nc3cc(S(=O)(=O)c4ccc5oc(-c6cccc(N)c6)nc5c4)ccc3o2)c1 | 0 | 24 | 0 | 0
COc1ccc(CC2(c3ccccc3)NC(=O)NC2=O)cc1 (stereo unspecified) | 0 | 0 | 0 | 0
Cc1ccc(NC(=O)Cc2ccc(F)cc2)cc1 | 0 | 0 | 0 | 0
Cc1ccsc1/C=N/NC(=O)c1nnn(-c2nonc2N)c1CSc1ccccc1 | 0 | 36 | 0 | 0
COC(=O)C1(S(=O)(=O)c2cccc3nsnc23)CC1 | 0 | 0 | 0 | 0
O=C(CCc1nc(-c2ccccc2F)no1)NCCN1CCOCC1 | 0 | 14 | 0 | 0
CC(C)NC(=O)C1(C)CSCC(=O)N1C1CCN(Cc2ccccc2)CC1 (stereo unspecified) | 0 | - | 0 | 0
